For three compounds, Activity and IC50 results are on record in ChEMBL document CHEMBL4364282, “Engineered Substrate for Cyclooxygenase-2: A Pentapeptide Isoconformational to Arachidonic Acid for Managing Inflammation” (J Med Chem, 2019).

Active and inactive are the calls of the source. No cut-off for these calls is given here. Peptide text beside a SMILES is read from it. * marks the point of attachment. Cbz = O=C(OCc1ccccc1)*; Boc = CC(C)(C)OC(=O)*

One assay has as its system Rattus norvegicus. Briefly: Analgesic activity in Wistar rat model of acetic-acid-induced writhing assessed as inhibition of writhing numbers at 5 to 10 mg/kg, ip preincubated for 30 mins followed by acetic acid induction and measured for 30 mins relative to control. Type of assay: functional. The essentials:
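Male Wistar rats (250-300 g) in groups of 5. Writhing (abdominal contraction, trunk twisting, hind-leg extension) was induced by intraperitoneal acetic acid, and writhes were counted. Test doses were 5 and 10 mg/kg, with a vehicle control and indomethacin 10 mg/kg as reference. Data are mean±SEM (n=5), analysed by one-way ANOVA with Tukey's test (p<.05 vs control).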

In assay [1] the target is T1, Prostaglandin G/H synthase 1 (Ovis aries, UniProt P05979).
T1 sequence (P05979 whole entry): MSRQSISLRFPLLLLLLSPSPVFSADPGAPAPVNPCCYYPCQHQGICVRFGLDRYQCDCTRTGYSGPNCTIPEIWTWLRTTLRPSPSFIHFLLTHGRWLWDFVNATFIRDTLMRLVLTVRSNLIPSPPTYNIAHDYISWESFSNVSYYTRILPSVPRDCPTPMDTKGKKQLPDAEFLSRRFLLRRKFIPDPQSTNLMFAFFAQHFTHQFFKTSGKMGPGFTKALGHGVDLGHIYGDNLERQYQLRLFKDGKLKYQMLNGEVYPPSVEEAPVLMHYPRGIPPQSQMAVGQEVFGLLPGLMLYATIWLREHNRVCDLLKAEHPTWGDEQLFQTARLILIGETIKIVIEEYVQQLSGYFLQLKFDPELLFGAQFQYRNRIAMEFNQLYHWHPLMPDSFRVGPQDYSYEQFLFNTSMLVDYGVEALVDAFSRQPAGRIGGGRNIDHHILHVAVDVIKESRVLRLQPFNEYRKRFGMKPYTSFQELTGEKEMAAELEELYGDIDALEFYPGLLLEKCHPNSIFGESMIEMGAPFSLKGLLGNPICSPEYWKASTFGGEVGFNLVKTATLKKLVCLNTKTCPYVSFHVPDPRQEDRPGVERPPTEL
Briefly: Inhibition of ovine COX-1 assessed as reduction in prostaglandin production preincubated for 10 mins followed by arachidonic acid addition and measured after 2 mins by EIA method.

Take `COC(=O)CNC(=O)[C@H](CCSC)NC(=O)[C@H](Cc1ccccc1)NC(=O)[C@@H]1CCCN1C(=O)OC(C)(C)C` (Boc-PFMG-OMe): in the assay on Rattus norvegicus, the result was Active. The IC50 in assay [1] stood at 50 µM.
On to `COC(=O)CNC(=O)[C@H](Cc1ccccc1)NC(=O)[C@@H]1CCCN1C(=O)[C@H](Cc1ccccc1)NC(=O)[C@H](C)NC(=O)OCc1ccccc1` (Cbz-AFPFG-OMe), for which, in the assay with Rattus norvegicus, the outcome was Active. Further, the IC50 in assay [1] is 600 µM.
Consider `COC(=O)CNC(=O)[C@H](C)NC(=O)[C@@H]1CCCN1C(=O)CNC(=O)[C@H](C)NC(=O)OCc1ccccc1` (Cbz-AGPAG-OMe), for which the Activity in the assay on Rattus norvegicus stood at 80%.
